Bioassay records (PubChem)
This is a sample that favours compounds with a hit; in the whole collection about 3.5% have one here.
RGS4 block = RGS4 inhibitors, primary screen, cell-based, HEK293 M3R inducible RGS4, calcium flux | Regulator of G-protein signaling 4 (Homo sapiens), P49798 | Fluo-4 calcium flux; stronger effect = higher value; triggered by carbachol at its EC20 | B-score at 10 µM | 310,000 compounds, 0.45% hits;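 active = B-score, a plate-corrected calcium signal, over three deviations above library mean, with baseline fluorescence within five deviations of library mean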;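 note: RGS4 expression induced by doxycycline in cells with stable M3 receptor; B-score is computed from the integrated fluorescence ratio over baseline after carbachol; higher B-score means a larger calcium signal and so more RGS4 inhibition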
Target sequence (P49798 whole entry, looked up): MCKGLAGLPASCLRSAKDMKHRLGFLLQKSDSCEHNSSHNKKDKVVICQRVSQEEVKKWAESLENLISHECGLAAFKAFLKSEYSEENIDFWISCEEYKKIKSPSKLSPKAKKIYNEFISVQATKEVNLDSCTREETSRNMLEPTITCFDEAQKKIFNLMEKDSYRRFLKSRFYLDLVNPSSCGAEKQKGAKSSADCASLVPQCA
MrgX1 antagonist = antagonists of human MrgX1 receptor, primary screen, HEK293 cells, Fluo-4 calcium flux. 310,000 compounds, 1.3% hits. AID 588676, 2011. Mas-related G-protein coupled receptor member X1 (Homo sapiens), Q96LB2. BAM8-22 antagonism; stronger effect = lower value. B-score at 10 µM;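 active = calcium-response B-score plate-corrected more than 3 library SD below zero, starting fluorescence within 5 deviations, no agonist response on first addition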;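 note: peak minus trough fluorescence over baseline after final BAM8-22 challenge near maximal dose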
Target sequence (Q96LB2 whole entry, looked up): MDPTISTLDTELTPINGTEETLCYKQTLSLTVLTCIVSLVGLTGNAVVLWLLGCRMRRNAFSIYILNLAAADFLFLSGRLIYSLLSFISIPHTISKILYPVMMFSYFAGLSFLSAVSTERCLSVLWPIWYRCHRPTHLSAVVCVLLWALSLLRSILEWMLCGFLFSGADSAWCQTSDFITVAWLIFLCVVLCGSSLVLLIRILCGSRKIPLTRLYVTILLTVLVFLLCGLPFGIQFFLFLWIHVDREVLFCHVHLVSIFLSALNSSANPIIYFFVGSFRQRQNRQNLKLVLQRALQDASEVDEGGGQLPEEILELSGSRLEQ
MrgX1 ag = agonists of human MrgX1 receptor, primary screen, HEK293 cells, Fluo-4 calcium flux | Mas-related G-protein coupled receptor member X1 (Homo sapiens), Q96LB2 | Fluo-4 calcium fluorescence, agonist mode; stronger effect = higher value | B-score at 10 µM | 310,000 compounds, 0.44% hits;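 active = calcium response B-score plate-corrected fluorescence ratio at least 3 library SD, with starting fluorescence B-score inside 5 SD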
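Material: MrgX1-expressing HEK293 cells; input: 15,000 cells per well; doses: test compound given as first of three sequential additions; schedule: overnight plating before 1 h dye loading; technique: Fluo-4 NW calcium-flux fluorescence, kinetic read; evaluation: baseline-normalised fluorescence change ratio, B-scored; control set: plate-wise positive and negative controls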
RGS4 act = RGS4 potentiators or activators, primary screen, cell-based, HEK293 M3R inducible RGS4, calcium flux; carbachol calcium flux Fluo4; stronger effect = lower value; B-score at 10 µM; 310,000 compounds, 0.92% hits;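 active = B-score of the integrated calcium signal more than 4 SD below the library mean, with starting fluorescence not abnormally high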;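 note: negative B-score means reduced calcium response which marks RGS4 activation or potentiation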
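System – HEK293 FlpIn-TREx cells, stable M3R, doxycycline-inducible RGS4 · Reagent – ECmax carbachol challenge · Times – compound preincubation 20 min at room temperature before agonist · Technique – Fluo4 fluorescence kinetic imaging of calcium · Measure – B score of integrated Fluo4 ratio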
MrgX1 allo act = positive allosteric modulators of MrgX1, primary screen, HEK293 cells, Fluo-4 calcium flux; FDSS; stronger effect = higher value; 310,000 compounds, 0.63% hits; B-score at 10 µM; AID 588675, 2011;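 active = plate-corrected calcium response at least 3 library SD above typical, normal starting fluorescence, not activating the receptor alone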;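 note: compound read alongside a low EC10 to EC30 dose of BAM8-22 agonist; peak minus trough fluorescence over baseline measured at the second addition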
MrgX1 antag conf = MrgX1 receptor antagonists, duplicate retest, confirmation, HEK293 cells, Fluo-4 calcium flux | BAM8-22 calcium flux; stronger effect = lower value | remaining BAM8-22 calcium response % of control (stronger effect = lower value), % at 10 µM | 2,300 compounds, 19% hits | shares compounds with MrgX1 antagonist;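 active = remaining agonist calcium response no higher than 100% minus 3 SD of agonist-only control wells, with starting fluorescence near control levels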;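 note: agonist BAM8-22 given at a near maximal EC90 to ECmax level; peak minus minimum fluorescence divided by baseline after agonist addition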
HEK293 Ca flux = nonspecific calcium signal in parental HEK293, confirmation, counter-screen for MrgX1 antagonist project, parental HEK293 cells, Fluo-4 calcium flux. shares compounds with MrgX1 antagonist. Fluo-4 calcium fluorescence, FDSS. fluorescence ratio F(max-min)/F0 at 10 µM. 4,000 compounds, 2% hits;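 active = duplicate-averaged calcium fluorescence ratio at least three times the standard deviation of buffer wells, a nonspecific response in parental cells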
HEK293 Ca counter = calcium response in parental HEK293 cells, primary screen, counter-screen for MrgX1 allosteric activator project, cell-based, Fluo-4 calcium flux, duplicate; Fluo-4 fluorescence ratio; stronger effect = higher value; AID 624114, 2012; fluorescence ratio F(max-min)/F0 at 10 µM; shares compounds with MrgX1 antagonist; 4,000 compounds, 0.4% hits;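 active = calcium fluorescence ratio, averaged over duplicates, at least 3 SD of the buffer-well ratio, meaning a nonspecific response in receptor-free cells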;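 note: untransfected parental HEK293 lacking MrgX1 used as counterscreen for MrgX1 allosteric activators; fluorescence change taken during the second addition on a kinetic imager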
HEK293 Ca cntr2 = calcium response in parental HEK293 cells, primary screen, counter-screen for MrgX1 agonist project, cell-based, Fluo-4 calcium flux, duplicate, agonist mode | shares compounds with MrgX1 antagonist | Fluo-4 calcium fluorescence (FDSS); stronger effect = higher value | fluorescence ratio F(max-min)/F0 at 10 µM | 4,000 compounds, 8.7% hits | AID 624115, 2012;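 active = calcium fluorescence ratio at least three times the spread of buffer wells, meaning a non-specific response in parental cells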
Hits are given with their value; – = inactive; · = not tested or not shown.

SMILES	RGS4 block	MrgX1 antagonist	MrgX1 ag	RGS4 act	MrgX1 allo act	MrgX1 antag conf	HEK293 Ca flux	HEK293 Ca counter	HEK293 Ca cntr2
CCC(C)C12CN3CCN(CC(C)(C3)C1O)C2 (centres undefined)	–	–	–	–	–	·	·	·	·
CCCCn1c(O)c(C(C)=Nc2ccc3c(c2)CCC3)c(=O)[nH]c1=O	–	–	–	–	–	·	·	·	·
C[N+]1(C)[C@@H]2CC[C@H]1CC(OC(=O)C(CO)c1ccccc1)C2 (some centres undefined)	–	–	–	–	–	·	·	·	·
CCOC(=O)c1c(/N=C/C2C(=O)NC(=S)NC2=O)sc2c1CCC2	–	-7.5	–	–	–	–	–	–	–
Cc1cc(N2C(=O)CC(N3CCC(n4c(=O)[nH]c5ccccc54)CC3)C2=O)no1 (centres undefined)	–	-5.4	–	–	–	–	–	–	–
O=C1CN=C(c2ccccc2)c2ccccc2N1	–	-7.3	–	–	–	–	–	–	–
CCOc1ccc(N2C(=O)NC(=O)/C(=C\c3cc(OC)c(OC)cc3[N+](=O)[O-])C2=O)cc1	–	–	–	–	–	·	·	·	·
O=P(NS(=O)(=O)c1ccc(Cl)cc1)(Oc1ccccc1)Oc1ccccc1	–	–	–	–	–	·	·	·	·
COc1ccc(-n2c(O)c(C=Nc3c(C)n(C)n(-c4ccccc4)c3=O)c(=O)[nH]c2=O)cc1	–	–	–	–	–	·	·	·	·
O=C(CN1CC(c2ccccc2)CC1=O)Nc1cccc(F)c1 (centres undefined)	–	–	–	–	–	·	·	·	·
CCCN1CCC[C@@H](c2cccc(O)c2)C1	·	-5.6	–	·	–	80%	–	–	–
COC(=O)C1=C(c2ccccc2)C[C@@H]2CC[C@H]1N2C(=O)NCC1CC1	–	-4.8	–	–	–	–	–	–	–
Cc1nn(CC(C)C)c(Cl)c1C(=O)NC1CCC(C)CC1 (centres undefined)	–	–	–	–	–	·	·	·	·
O=c1c2ccccc2nc(-c2cccs2)n1-c1ccccc1	–	–	–	–	–	·	·	·	·
CC1=CC2/C=C(\C)CCC(O)C(O)/C=C/C(=O)C23C(=O)NC(CC(C)C)C3C1C (centres undefined)	–	–	–	–	–	·	·	·	·
C=CCn1c(O)c(C(C)=NCc2ccc3c(c2)OCO3)c(=O)[nH]c1=O	–	-4.7	–	–	–	–	–	–	–
O=C(c1ccc2c3c(cccc13)CC2)C1CCCN(Cc2ncc[nH]2)C1 (centres undefined)	–	-4.7	–	–	–	–	–	–	–
Cc1nn(Cc2ccccc2)c(Cl)c1C(=O)OCC(=O)N1CCCC1	–	–	–	–	–	·	·	·	·
CCOC(=O)C(O)(c1ccc(N(C)C(=O)c2ccc(Cl)c(Cl)c2)cc1)C(F)(F)F (centres undefined)	–	–	–	–	–	·	·	·	·
COC(=O)C(O)(c1ccc(N(C)C(=O)c2ccc(Cl)c(Cl)c2)cc1)C(F)(F)F (centres undefined)	–	-7.79	–	–	–	–	–	–	–
O=C(CN1CC(c2ccccc2)CC1=O)Nc1ccc(F)cc1 (centres undefined)	–	-10.2	–	–	–	–	–	–	–
CN1C(=O)C(=Cc2ccc(N(C)C)c([N+](=O)[O-])c2)C(=O)N(C)C1=O	–	–	–	–	–	·	·	·	·
C=CCOC(=O)C1=C(C)OC(N)=C(C#N)[C@@]12C(=O)N(CC(N)=O)c1ccccc12	–	-5.7	–	–	–	–	–	–	–
CC(C)Nc1ccc(Nc2ccccc2)cc1	·	-5.1	–	·	–	–	–	–	–
O=c1[nH]c(=O)n(CCC2=CCCCC2)c(O)c1/C=N/Nc1ccccc1	–	–	–	–	–	·	·	·	·
COC(=O)c1ccc(NC(=O)CSc2nc3ccc(N4C(=O)C5C6C=CC(C6)C5C4=O)cc3s2)cc1 (centres undefined)	–	-7.39	–	–	–	55.4%	–	–	–
CC(Cc1ccccc1)NC(=O)CCCCC(=O)NC(C)Cc1ccccc1 (centres undefined)	–	–	–	–	–	·	·	·	·
Ic1ccccc1CN[C@@H]1C2CCN(CC2)[C@@H]1C(c1ccccc1)c1ccccc1	·	-15	–	·	–	5.6%	–	–	–
